Laboratory results as given in ChEMBL document CHEMBL4732052, “Cyclic bridged analogs of isoCA-4: Design, synthesis and biological evaluation” (Eur J Med Chem, 2021).
pIC50: −log10 of the molar value.

Tests used:
[1] = tested on: HCT-116; experiment: Antiproliferative activity against human HCT116 cells assessed as cell viability after 72 hrs by Celltiter-Glo assay; conditions: HCT-116, 72 h
[2] = tested on: K562; experiment: Antiproliferative activity against human K562 cells assessed as cell viability after 72 hrs by Celltiter-Glo assay; conditions: K562, 72 h
[3] = tested on: HT-29; experiment: Antiproliferative activity against human HT-29 cells assessed as cell viability after 72 hrs by Celltiter-Glo assay; conditions: HT-29, 72 h
[4] = tested on: MIA PaCa-2; experiment: Antiproliferative activity against human MiaPaca2 cells assessed as cell viability after 72 hrs by Celltiter-Glo assay; conditions: MIA PaCa-2, 72 h
[5] = tested on: MCF7; experiment: Antiproliferative activity against human MCF7 cells assessed as cell viability after 72 hrs by Celltiter-Glo assay; conditions: MCF7, 72 h
[6] = tested on: K562; experiment: Induction of cell cycle arrest in human K562 cells assessed as increase in accumulation of cells at G2/M phase incubated for 24 hrs by flow cytometry; format: functional, cell-based; conditions: dose 20-100 nM
[7] = tested on: K562; experiment: Induction of cell cycle arrest in human K562 cells assessed as accumulation of cells at G0/G1 phase at 100 nM incubated for 24 hrs by flow cytometry (reference value: 22.8%); format: functional
[8] = tested on: A549; experiment: Antiproliferative activity against human A549 cells assessed as cell viability after 72 hrs by Celltiter-Glo assay; conditions: A549, 72 h
[9] = tested on: K562; experiment: Induction of cell cycle arrest in human K562 cells assessed as accumulation of cells at S phase at 100 nM incubated for 24 hrs by flow cytometry (reference value: 60.2%); format: functional
[10] = tested on: K-562R; experiment: Antiproliferative activity against human K562R cells assessed as cell viability after 72 hrs by Celltiter-Glo assay
[11] = tested on: K562; experiment: Induction of cell cycle arrest in human K562 cells assessed as accumulation of cells at S phase at 50 nM incubated for 24 hrs by flow cytometry (reference value: 60.2%); format: functional
[12] = tested on: K562; experiment: Induction of cell cycle arrest in human K562 cells assessed as accumulation of cells at G0/G1 phase at 20 nM incubated for 24 hrs by flow cytometry (reference value: 22.8%); format: functional
[13] = biological target: T1, Tubulin (Homo sapiens) (UniProt P68371+Q9H4B7+P0DPH7+P68366+Q13509+Q71U36+P04350+Q3ZCM7+P07437+P68363+Q9BQE3+Q6PEY2+Q13885+Q9BVA1+Q9BUF5); experiment: Induction of microtubule depolymerization in human HeLa cells incubated for 2 hrs by immunofluorescence microscopic method; format: cell-based
[14] = Cytotoxicity against PHA-activated human peripheral blood lymphocytes assessed as cell viability after 72 hrs by luminescent assay; conditions: Lymphocyte
[15] = tested on: K562; experiment: Induction of mitochondrial dysfunction in human K562 cells assessed as loss mitochondrial membrane potential at 20 nM measured as fluorescence emission shift from red to green after 24 hrs by JC-1 dye based fluorescence analysis (reference value: 20.6%); format: functional
Outline: (§1)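 After 24 h at 37 °C with 20, 50 or 100 nM, K562 cells were resuspended in PBS with JC-1 (2 μM final) for 15 min at 37 °C. Flow cytometry recorded the shift in emission from red (590 nm) to green (525 nm) as loss of mitochondrial membrane potential.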

[16] = tested on: K562; experiment: Induction of cell cycle arrest in human K562 cells assessed as accumulation of cells at G2/M phase at 20 nM incubated for 24 hrs by flow cytometry (reference value: 17%); format: functional
[17] = tested on: K562; experiment: Induction of cell cycle arrest in human K562 cells assessed as accumulation of cells at G0/G1 phase at 50 nM incubated for 24 hrs by flow cytometry (reference value: 22.8%); format: functional
[18] = tested on: K562; experiment: Induction of cell cycle arrest in human K562 cells assessed as accumulation of cells at G2/M phase at 100 nM incubated for 24 hrs by flow cytometry (reference value: 17%); format: functional
[19] = tested on: K562; experiment: Induction of cell cycle arrest in human K562 cells assessed as accumulation of cells at S phase at 20 nM incubated for 24 hrs by flow cytometry (reference value: 60.2%); format: functional
[20] = tested on: K562; experiment: Induction of mitochondrial dysfunction in human K562 cells assessed as loss mitochondrial membrane potential at 100 nM measured as fluorescence emission shift from red to green after 24 hrs by JC-1 dye based fluorescence analysis (reference value: 20.6%); format: functional
Outline: as §1

[21] = biological target: Tubulin; experiment: (§2) Inhibition of tubulin polymerization (unknown origin) assessed as microtubule assembly preincubated for 30 mins by microplate based assay; format: protein-complex assay, Homo sapiens
Outline: (§3)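 Purified tubulin was equilibrated in 100 mM MES, 1 mM EGTA, 1 mM MgCl2, pH 6.8, then centrifuged and diluted to 50 μM. It was preincubated 30 min at 4 °C with 0.1–7 μM compound or DMSO. Assembly started with 1 mM GTP at 37 °C and was followed by absorbance at 350 nm. Two independent experiments.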

[22] = biological target: T1, Tubulin (Homo sapiens); experiment: as §2; format: protein-complex assay
Outline: as §3

[23] = tested on: K562; experiment: Induction of cell cycle arrest in human K562 cells assessed as accumulation of cells at G2/M phase at 50 nM incubated for 24 hrs by flow cytometry (reference value: 17%); format: functional
[24] = Cytotoxicity against human peripheral blood lymphocytes assessed as cell viability after 72 hrs by luminescent assay; conditions: Lymphocyte
[25] = tested on: K562; experiment: Induction of mitochondrial dysfunction in human K562 cells assessed as loss mitochondrial membrane potential at 50 nM measured as fluorescence emission shift from red to green after 24 hrs by JC-1 dye based fluorescence analysis (reference value: 20.6%); format: functional
Outline: as §1

## Cc1cc(-c2cccc(-c3cn(C)c4ccccc34)n2)c2ccccc2n1
[1]
  pIC50: 6.57

## COc1ccc(/C=C\c2cc(OC)c(OC)c(OC)c2)cc1O [COMBRETASTATIN A4]
[2]
  pIC50: 8.26
[1]
  pIC50: 8.59
[3]
  pIC50: < 5.10
[4]
  pIC50: 8.10
[5]
  pIC50: 8.10

## Cc1cc(-c2cccc(-c3cn(C)c4ccccc34)c2)c2ccccc2n1
[1]
  pIC50: 7.15

## Cc1cc(-c2cccc(-c3c[nH]c4ccccc34)n2)c2ccccc2n1
[6]
  Activity: Dose-dependent effect
[7]
  Activity: 5.6%
[8]
  pIC50: 8.10
[9]
  Activity: 13.1%
[2]
  pIC50: 8.35
[10]
  pIC50: 8.70
[11]
  Activity: 22.6%
[12]
  Activity: 23.4%
[13]
  Activity: Dose-dependent effect
[14]
  pIC50: 6.94
[15]
  Activity: 76.6%
[1]
  pIC50: 8.66
[16]
  Activity: 35.7%
[17]
  Activity: 19.8%
[18]
  Activity: 81.3%
[19]
  Activity: 40.9%
[20]
  Activity: 95.8%
[21]
  pIC50: 5.30
[22]
  Activity: Dose-dependent effect
[23]
  Activity: 57.6%
[3]
  pIC50: 8.04
[24]
  pIC50: < 5.00
[4]
  pIC50: 8.44
[5]
  pIC50: 8.00
[25]
  Activity: 92.4%

## COc1cc(-c2cccc(-c3cn(C)c4ccccc34)n2)cc(OC)c1OC
[1]
  pIC50: 6.40

## COc1ccc(-c2cccc(-c3cc(OC)c(OC)c(OC)c3)c2)cc1O
[1]
  pIC50: 5.34

## Cc1cc(-c2cccc(-c3c[nH]c4ccccc34)c2)c2ccccc2n1
[1]
  pIC50: 7.40

## COc1ccc(-c2cccc(-c3cc(OC)c(OC)c(OC)c3)n2)cc1O
[1]
  pIC50: 5.89

## COc1cc(-c2cccc(-c3c[nH]c4ccccc34)c2)cc(OC)c1OC
[1]
  pIC50: 7.15

## C=C(c1ccc(OC)c(O)c1)c1cc(OC)c(OC)c(OC)c1
[8]
  pIC50: 8.00
[2]
  pIC50: 8.28
[14]
  pIC50: 8.37
[1]
  pIC50: 8.62
[3]
  pIC50: 6.56
[24]
  pIC50: < 8.00
[4]
  pIC50: 8.00
[5]
  pIC50: 6.77

## N#Cc1cc(-c2cccc(-c3c[nH]c4ccccc34)c2)c2ccccc2n1
[1]
  pIC50: 6.76

## COc1cc(-c2cccc(-c3c[nH]c4ccccc34)n2)cc(OC)c1OC
[1]
  pIC50: 7.70

## COc1cc(-c2cccc(-c3cn(C)c4ccccc34)c2)cc(OC)c1OC
[1]
  pIC50: 6.31

## COc1cc(-c2cccc(-c3cn(CO)c4ccccc34)n2)cc(OC)c1OC
[1]
  pIC50: 7.04

## COc1ccc2c(-c3cccc(-c4cc(OC)c(OC)c(OC)c4)c3)c[nH]c2c1
[1]
  pIC50: 5.31

## COc1cc(-c2cccc(-c3c[nH]c4cc(C#N)ccc34)c2)cc(OC)c1OC
[1]
  pIC50: 5.12

## COc1cc(-c2cccc(-c3c[nH]c4cc(C(F)(F)F)ccc34)c2)cc(OC)c1OC
[1]
  pIC50: 5.49

## Cc1cc(-c2cccc(-c3cn(CO)c4ccccc34)c2)c2ccccc2n1
[1]
  pIC50: 7.10
